Reference: paper PMC2753677 (Biochemistry, 2009)
“Also recorded” adds a separate entry of the source.

Columns and labels:
[1] = system: CypA-induced chemotaxis of mouse CD4+ T cells; assay: Boyden chamber chemotaxis assay, CypA-induced; format: cell-based; conditions: 2 μM compound, 100 ng/ml CypA, activated mouse CD4+ T cells, 50 min
Summary of the method: (§1)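 Mouse spleen cells (3×10^6/well) stimulated overnight with ConA 10 μg/ml in Click's medium + 5% FCS, 37°C, 5% CO2; CD4+ T cells isolated by MACS negative depletion. 104 cells placed in upper wells of 48-well Boyden chamber (5-μm polycarbonate membrane). Lower wells: RPMI-1640 + 1% BSA with recombinant human CypA or recombinant CypB. Test compound added to top and bottom wells. 50 min, 37°C. Membrane Wright-Giemsa stained; chemotactic index = migrated cells/mean medium-alone.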

[2] = system: RANTES-induced migration of mouse CD4+ T cells; assay: Boyden chamber chemotaxis assay, RANTES-induced; format: cell-based; conditions: 1 ng/ml mouse RANTES, activated mouse CD4+ T cells (data not shown)
Human CypB = Human CypB (Homo sapiens, UniProt P23284); assay: protease-free PPIase assay, CypB; format: biochemical; conditions: up to a concentration of 30 μM
FKBP12 = FKBP12 (Homo sapiens, UniProt P62942); assay: PPIase inhibition, FKBP12; format: biochemical
[3] = system: CypB-induced chemotaxis of mouse CD4+ T cells; assay: Boyden chamber chemotaxis assay, CypB-induced; format: cell-based; conditions: 2 μM compound, 200 ng/ml CypB, activated mouse CD4+ T cells, 50 min
Summary of the method: as §1

CypA [4] = biological target: T1, CypA (Homo sapiens, UniProt P62937); assay: isothermal titration calorimetry; format: binding
Par14 = Par14 (Homo sapiens, UniProt Q9Y237); assay: PPIase inhibition, Par14; format: biochemical
[5] = ITC control titration of CsA with compound 1; format: binding; conditions: syringe 1, cell CsA; n.s. = no signal of heat formation
mouse (His)6-CypC = mouse (His)6-CypC (Mus musculus, UniProt P30412); assay: protease-free PPIase assay, CypC; format: biochemical
CypA [6] = biological target: T1, CypA; assay: protease-free PPIase assay, CypA; format: biochemical; conditions: 35 mM HEPES pH 7.8, 283 K, Suc-Ala-Ala-Pro-Phe-pNA 60 μM

T1 sequence (P62937 whole entry): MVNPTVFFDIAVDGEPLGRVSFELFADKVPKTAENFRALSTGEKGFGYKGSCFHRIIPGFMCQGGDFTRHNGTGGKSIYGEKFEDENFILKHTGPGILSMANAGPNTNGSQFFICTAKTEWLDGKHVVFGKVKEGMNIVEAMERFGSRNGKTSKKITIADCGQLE
Sequence of mouse (His)6-CypC (P30412 whole entry): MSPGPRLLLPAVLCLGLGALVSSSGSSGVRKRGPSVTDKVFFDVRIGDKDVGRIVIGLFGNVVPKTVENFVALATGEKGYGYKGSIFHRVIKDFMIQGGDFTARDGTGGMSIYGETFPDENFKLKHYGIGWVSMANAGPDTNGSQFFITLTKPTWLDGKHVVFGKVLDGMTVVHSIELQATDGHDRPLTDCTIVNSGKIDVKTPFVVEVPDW
Sequence of Par14 (Q9Y237 whole entry): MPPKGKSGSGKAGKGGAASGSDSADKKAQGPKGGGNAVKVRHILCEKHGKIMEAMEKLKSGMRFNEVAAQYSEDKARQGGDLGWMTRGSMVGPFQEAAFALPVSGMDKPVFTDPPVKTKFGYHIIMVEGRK
Sequence of Human CypB (P23284 34-216): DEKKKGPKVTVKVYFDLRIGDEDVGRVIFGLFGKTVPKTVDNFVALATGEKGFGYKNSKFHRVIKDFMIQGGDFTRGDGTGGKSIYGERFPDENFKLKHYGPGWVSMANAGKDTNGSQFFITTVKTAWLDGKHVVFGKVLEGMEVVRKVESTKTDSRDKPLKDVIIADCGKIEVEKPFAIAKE
Sequence of FKBP12 (P62942 whole entry, species assumed): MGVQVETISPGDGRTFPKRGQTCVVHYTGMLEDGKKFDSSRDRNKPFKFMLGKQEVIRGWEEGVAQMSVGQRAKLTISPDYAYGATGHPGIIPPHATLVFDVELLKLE

| Molecule | inhibition of CypA-induced chemotaxis [1] | effect on RANTES-induced cell migration [2] | response of PPIase activity of CypB (Human CypB) | Ki (FKBP12) [µM] | effect on CypB-induced chemotaxis [3] | association constant KA (CypA [4]; competition ITC approach, calculated by eq. 2, 293 K) [M⁻¹] | binding enthalpy ΔH (CypA [4]; competition ITC approach, calculated by eq. 3, 293 K) [kcal/mol] | Kd (CypA [4]; read-out: dissociation constant KD, ITC probe of CsA/compound 1 competition) [µM] | influence on Par14 (Par14) | KA [5] | Ki (mouse (His)6-CypC; CypC, 35 mM HEPES pH 7.8, 283 K, Suc-Ala-Ala-Pro-Phe-pNA 60 μM) [µM] | response of PPIase activity of CypC (mouse (His)6-CypC; up to a concentration of 30 μM) | Ki (CypA [6]) [µM] |
| --- | --- | --- | --- | --- | --- | --- | --- | --- | --- | --- | --- | --- | --- |
| O=C(c1cc(-c2cc(F)cc([N+](=O)[O-])c2O)cc([N+](=O)[O-])c1O)C1CCc2ccccc21 (stereo not shown) [Compound 1] | almost completely; also recorded: specifically inhibited | not impacted | did not respond | 38 ± 8 | barely impacted; also recorded: not influenced | 44000 | -2.8 | 22.6 | does not influence | n.s. | > 100 | did not respond |  |
| [O-(CF-NH(CH2)2NHC(O)CH2-)D-Ser]^8CsA |  |  |  |  |  |  |  |  |  |  |  |  | 0.0024 ± 0.0003 |
